Six compounds from ChEMBL document CHEMBL1153844, “Synthesis, crystal structure and anti-inflammatory properties of curcumin analogues” (2009) can be followed below.

Active and inactive are the calls of the source. The calls are words filed in the database; no cut-off is given here.

In assay [1] the test system is J774.A1. As to the kind of experiment: Antiinflammatory activity in mouse J774A1 cells assessed as inhibition of LPS-induced TNFalpha production at 10 uM preincubated for 3 hrs before LPS challenge measured after 21 hrs by ELISA. The assay is classed as functional, cell-based. The method, boiled down: (§1)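 J774A.1 mouse macrophage-like cells were plated overnight in DMEM with 10% FBS and penicillin/streptomycin at 1.2 × 10⁶/plate, 37 °C, 5% CO₂. They were pretreated 3 h with compound or vehicle, then given LPS for 21 h. TNF-α or IL-6 in the medium was measured by ELISA and normalized to total protein of the lysed cell pellet. Values are percent of LPS control, from three independent experiments (mean ± S.E.).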
A general note: In an ELISA, binding on a coated surface is turned into a signal by an enzyme label.

In assay [2] the test system is J774.A1. As to the kind of experiment: Antiinflammatory activity in mouse J774A1 cells assessed as inhibition of LPS-induced IL6 production at 10 uM preincubated for 3 hrs before LPS challenge measured after 21 hrs by ELISA. The assay is classed as functional, cell-based. The method, boiled down:
as §1

Assay [3] deals with J774.A1. The experiment in a line: Antiinflammatory activity in mouse J774A1 cells assessed as inhibition of LPS-induced TNFalpha production at 10 uM preincubated for 3 hrs before LPS challenge measured after 21 hrs by ELISA relative to control. The assay is classed as functional. The method, boiled down: as §1
The subject of assay [4] is J774.A1. The experiment in a line: Antiinflammatory activity in mouse J774A1 cells assessed as inhibition of LPS-induced IL6 production at 10 uM preincubated for 3 hrs before LPS challenge measured after 21 hrs by ELISA relative to control. The class given is functional. The method, boiled down: as §1
The subject of assay [5] is J774.A1. The experiment in a line: Enhancement of LPS-induced TNFalpha production in mouse J774A1 cells at 10 uM preincubated for 3 hrs before LPS challenge measured after 21 hrs by ELISA. The assay is classed as functional, cell-based. The method, boiled down: as §1
Assay [6] relates to J774.A1. The experiment in a line: Enhancement of LPS-induced IL6 production in mouse J774A1 cells at 10 uM preincubated for 3 hrs before LPS challenge measured after 21 hrs by ELISA. The assay is classed as functional, cell-based. The method, boiled down:
as §1

Turning to `COc1cc(/C=C/C(=O)/C=C/c2ccc(O)c(OC)c2)ccc1O`, the result in the assay on J774.A1 [1] and in the assay on J774.A1 [2] was Active.
For `O=C1/C(=C/c2ccc(F)cc2)CCC/C1=C\c1ccc(F)cc1`, the inhibition (commonly the relative decrease from the control value, in per cent) at 10 µM with J774.A1 [3] was 65.3%; in the assay on J774.A1 [4], 54.8%.
`COc1cc(/C=C2\CC/C(=C\c3ccc(O)c(OC)c3)C2=O)ccc1O`: the result in the assay on J774.A1 [1] and with J774.A1 [2] was Active.
`O=C(/C=C/c1ccc(O)cc1)/C=C/c1ccc(O)cc1`: the result in the assay on J774.A1 [5] and in the assay on J774.A1 [6] was Active.
For `COc1cc(/C=C2\CCC/C(=C\c3ccc(O)c(OC)c3)C2=O)ccc1O`, the result in the assay with J774.A1 [1] and with J774.A1 [2] was Active.
For `O=C1/C(=C/c2ccc(O)cc2)CCC/C1=C\c1ccc(O)cc1`, the outcome in the assay on J774.A1 [1] and in the assay with J774.A1 [2] was Active.
